Experimental data published in ChEMBL document CHEMBL1144718, “Novel 3-aroylpyrazolo[5,1-c][1,2,4]benzotriazine 5-oxides 8-substituted, ligands at GABAA/benzodiazepine receptor complex: synthesis, pharmacological and molecular modeling studies” (Bioorg Med Chem, 2008).
The source made the active and inactive calls. The rule behind the calls is not given here.

Assays:
[1] = Displacement of [3H]flumazenil from GABAA/BzR complex in bovine cerebral cortex membrane; type: cell membranes, Bos taurus
Procedure, shortened: (§1)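 Bovine cerebral cortex membranes in 50 mM Tris-citrate pH 7.4 incubated with [3H]Ro15-1788 (1–2 nM) for 1 h at 4 °C to equilibrium; nonspecific binding with 10^-5 M diazepam; DMSO ≤1%. Ki from ≥6 concentrations (10^-9–10^-5 M) by curve fitting and Cheng–Prusoff; percent inhibition at 10 µM; five determinations, triplicate.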

Mus musculus [2] = test: Increase in learning and memory performance in CD1 albino mouse at 10 mg/kg, po after 24 hrs by passive avoidance test; type: functional, organism-based; parameters: dose 10 mg/kg
Procedure, shortened: (§2)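 Passive avoidance in male CD-1 mice treated po 30 min before training; retention tested 24 h later. Latency to enter the dark compartment measured, maximum 60 s (training) and 180 s (retention). Means ± SEM of 15–18 mice.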

Mus musculus [3] = test: Effect on motor coordination in CD1 Albino mouse assessed as number of falls in 30 secs at 3 mg/kg, po after 30 mins by rotarod test; type: functional
Procedure, shortened: (§3)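 Rota-rod at 16 rpm in male CD-1 mice after po dosing in 1% CMC; number of falls in 30 s counted at 15, 30, 45 and 60 min post-administration.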

Mus musculus [4] = test: Anticonvulsant activity against pentylenetetrazole-induced seizure in CD1 Albino mouse assessed as convulsant latency at 30 mg/kg, po after 30 mins; type: functional
Procedure, shortened: (§4)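 Male CD-1 mice (22–24 g), compound suspended in 1% CMC (sonicated) given po in 10 ml/kg; 30 min later PTZ 90 mg/kg sc (in saline). Latency (s) to shock and to convulsions recorded; clonic generalized convulsions counted over 30 min.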

Mus musculus [5] = test: Sedative activity in CD1 albino mouse assessed as reduction of curiosity at 3 mg/kg, po after 30 mins by hole-board test; type: functional, organism-based; parameters: dose 3 mg/kg
Procedure, shortened: (§5)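 Hole-board: male CD-1 mice given compound po (1% CMC) and placed individually on the board 30 min later, free to explore panel and holes for 5 min; spontaneous motility and exploration (panel and hole movements) scored.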

Mus musculus [6] = test: Anticonvulsant activity against pentylenetetrazole-induced seizure in CD1 Albino mouse assessed as shock latency at 3 mg/kg, po after 30 mins; type: functional; procedure, shortened: as §4
Mus musculus [7] = test: Anticonvulsant activity against pentylenetetrazole-induced seizure in CD1 Albino mouse assessed as shock latency at 10 mg/kg, po after 30 mins; type: functional; procedure, shortened: as §4
Mus musculus [8] = test: Anxiolytic effect in CD1 albino mouse at 10 mg/kg, po after 30 mins by light-dark box test; type: functional, organism-based; parameters: dose 10 mg/kg
Procedure, shortened: (§6)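 Male CD-1 mice (22–24 g); test agent po in 1% CMC, 30 min before a light/dark box session; time (s) spent in the illuminated compartment measured. Means ± SEM of 14–21 mice.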

Mus musculus [9] = test: Effect on motor coordination in CD1 Albino mouse assessed as number of falls in 30 secs at 10 mg/kg, po after 30 mins by rotarod test relative to control; type: functional; procedure, shortened: as §3
Mus musculus [10] = test: Effect on ethanol-induced sleeping time in CD1 Albino mouse assessed as increase in duration of loss of righting reflex at 30 mg/kg, po after 30 mins; type: functional, organism-based; parameters: dose 30 mg/kg
Procedure, shortened: (§7)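 Male CD-1 mice dosed po (1% CMC suspension); ethanol 4 g/kg ip given 30 min after the compound. Sleep time taken as duration of loss of righting reflex, end-point 150 min.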

Mus musculus [11] = test: Effect on motor coordination in CD1 Albino mouse assessed as number of falls in 30 secs at 30 mg/kg, po after 30 mins by rotarod test relative to control; type: functional; procedure, shortened: as §3
Mus musculus [12] = test: Effect on ethanol-induced sleeping time in CD1 Albino mouse assessed as increase in duration of loss of righting reflex at 3 mg/kg, po after 30 mins; type: functional, organism-based; parameters: dose 3 mg/kg; procedure, shortened: as §7
Mus musculus [13] = test: Effect on ethanol-induced sleeping time in CD1 Albino mouse assessed as increase in duration of loss of righting reflex at 10 mg/kg, po after 30 mins; type: functional, organism-based; parameters: dose 10 mg/kg; procedure, shortened: as §7
Mus musculus [14] = test: Anticonvulsant activity against pentylenetetrazole-induced seizure in CD1 Albino mouse assessed as convulsant latency at 3 mg/kg, po after 30 mins; type: functional; procedure, shortened: as §4
Mus musculus [15] = test: Anticonvulsant activity against pentylenetetrazole-induced seizure in CD1 Albino mouse assessed as shock latency at 30 mg/kg, po after 30 mins; type: functional; procedure, shortened: as §4
Mus musculus [16] = test: Anticonvulsant activity against pentylenetetrazole-induced seizure in CD1 Albino mouse assessed as convulsant latency at 10 mg/kg, po after 30 mins; type: functional; procedure, shortened: as §4
Mus musculus [17] = test: Sedative activity in CD1 albino mouse assessed as reduction of curiosity at 30 mg/kg, po after 30 mins by hole-board test; type: functional, organism-based; parameters: dose 30 mg/kg; procedure, shortened: as §5
Mus musculus [18] = test: Increase in learning and memory performance in CD1 albino mouse at 30 mg/kg, po after 24 hrs by passive avoidance test; type: functional, organism-based; parameters: dose 30 mg/kg; procedure, shortened: as §2
Mus musculus [19] = test: Anxiolytic effect in CD1 albino mouse at 30 mg/kg, po after 30 mins by light-dark box test; type: functional, organism-based; parameters: dose 30 mg/kg; procedure, shortened: as §6
Bos taurus = species on record: Bos taurus; test: Displacement of [3H]flumazenil from GABAA/BzR complex in bovine cerebral cortex membrane at 10 uM; type: cell membranes; procedure, shortened: as §1
Mus musculus [20] = test: Anticonvulsant activity against pentylenetetrazole-induced seizure in CD1 Albino mouse assessed as shock latency at 1 mg/kg, ip after 20 mins; type: functional, organism-based; parameters: dose 1 mg/kg
Procedure, shortened: (§8)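 In male CD-1 mice (22–24 g), drug in saline was given ip at 10 ml/kg; the test ran 20 min later. PTZ 90 mg/kg sc was the convulsant. Latency (s) to shock and to convulsions was scored, and clonic generalized convulsions were counted over 30 min. Significance was set at P < 0.05 versus controls.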

Mus musculus [21] = test: Anticonvulsant activity against pentylenetetrazole-induced seizure in CD1 Albino mouse assessed as convulsant latency at 1 mg/kg, ip after 20 mins; type: functional, organism-based; parameters: dose 1 mg/kg; procedure, shortened: as §8
Mus musculus [22] = test: Amnesic activity in CD1 albino mouse at 1 mg/kg, ip; type: functional, organism-based; parameters: dose 1 mg/kg
Procedure, shortened: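 Male CD-1 mice (22–24 g) given drug ip in 0.9% saline at 10 ml/kg. Passive-avoidance training followed treatment, and retention was tested 24 h later. Read-out was latency to enter the dark compartment in both sessions, capped at 60 s (training) and 180 s (retention). Means ± SEM of 15–18 mice.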

Mus musculus [23] = test: Sedative activity in CD1 albino mouse assessed as reduction of curiosity at 3 mg/kg, ip after 20 mins by hole-board test; type: functional, organism-based; parameters: dose 3 mg/kg
Procedure, shortened: (§9)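 Hole-board test in male CD-1 mice (22–24 g) after an ip dose in saline (10 ml/kg). Each mouse explored the panel and holes alone for 5 min. Spontaneous motility was scored as panel movements and curiosity as exploration of the holes.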

Mus musculus [24] = test: Sedative activity in CD1 albino mouse assessed as reduction of spontaneous motility at 3 mg/kg, ip after 20 mins by hole-board test; type: functional, organism-based; parameters: dose 3 mg/kg; procedure, shortened: as §9

Which Ki [1] does the source give for `CCOc1ccc2c(c1)n1ncc(C(=O)c3cccnc3)c1n[n+]2[O-]` here?
The Ki was 2000 nM.

Which Ki [1] does the source give for `O=C(c1ccco1)c1cnn2c1n[n+]([O-])c1ccc(OCc3ccccc3)cc12` here?
Its Ki is 1.4 nM.

Which Ki [1] does the source give for `CCOc1ccc2c(c1)n1ncc(C(=O)c3ccc(OC)cc3)c1n[n+]2[O-]` here?
The Ki was 919 nM.

With `COc1ccc(C(=O)c2cnn3c2n[n+]([O-])c2ccc(Cl)cc23)cc1` as the compound, how does the Ki [1] read?
Its Ki is 1240 nM.

For `O=C(c1ccco1)c1cnn2c1n[n+]([O-])c1ccc(Oc3ccccc3)cc12`, which Ki [1] is on record?
The Ki was 7 nM.

For `COc1ccccc1C(=O)c1cnn2c1n[n+]([O-])c1ccc(Cl)cc12`, which Ki [1] is on record?
The Ki was 4200 nM.

For `O=C(c1cccs1)c1cnn2c1n[n+]([O-])c1ccc(OCc3ccccc3)cc12`, which Ki [1] is on record?
The Ki was 2.7 nM.

With `O=C(c1ccccc1)c1cnn2c1n[n+]([O-])c1ccc(Cl)cc12` as the compound, how does the Ki [1] read?
Its Ki is 3490 nM.

Which Activity (Mus musculus [2]) does the source give for `O=C(c1cccs1)c1cnn2c1n[n+]([O-])c1ccc(Oc3ccccc3)cc12` here?
The Activity was “Active”.

What about the Activity (Mus musculus [3]) of the same compound?
Its Activity is 0.8 count.

What about the Activity (Mus musculus [4]) of the same compound?
The Activity was 766.6 s.

And the Activity (Mus musculus [5])?
The Activity was “Active”.

What about the Activity (Mus musculus [6]) of the same compound?
Its Activity is 224.5 s.

What about the Activity (Mus musculus [7]) of the same compound?
Its Activity is 279.7 s.

What about the Activity (Mus musculus [8]) of the same compound?
The Activity was “Active”.

What about the Activity (Mus musculus [9]) of the same compound?
Its Activity is 1.6 count.

What about the Activity (Mus musculus [10]) of the same compound?
Its Activity is “Active”.

What about the Activity (Mus musculus [11]) of the same compound?
Its Activity is 2 count.

And the Activity (Mus musculus [12])?
Its Activity is “Active”.

What about the Activity (Mus musculus [13]) of the same compound?
The Activity was “Active”.

What about the Activity (Mus musculus [14]) of the same compound?
The Activity was 460.3 s.

What about the Activity (Mus musculus [15]) of the same compound?
The Activity was 614.1 s.

What about the Ki [1] of the same compound?
The Ki was 8.9 nM.

What about the Activity (Mus musculus [16]) of the same compound?
Its Activity is 542.6 s.

And the Activity (Mus musculus [17])?
Its Activity is “Active”.

And the Activity (Mus musculus [18])?
The Activity was “Active”.

And the Activity (Mus musculus [19])?
The Activity was “Active”.

For `Cn1ccc(C(=O)c2cnn3c2n[n+]([O-])c2ccc(Cl)cc23)c1`, which Ki [1] is on record?
Its Ki is 380 nM.

For `O=Cc1cnn2c1n[n+]([O-])c1ccc(Cl)cc12`, which inhibition (Bos taurus) is on record?
Its inhibition is 64%.

With `CCOc1ccc2c(c1)n1ncc(C(C)=O)c1n[n+]2[O-]` as the compound, how does the Ki [1] read?
The Ki was 902 nM.

For `CN1C(=O)CN=C(c2ccccc2)c2cc(Cl)ccc21` [DIAZEPAM], which Activity (Mus musculus [20]) is on record?
The Activity was “inactive”.

And the Activity (Mus musculus [21])?
Its Activity is “inactive”.

What about the Activity (Mus musculus [22]) of the same compound?
The Activity was “Active”.

And the Activity (Mus musculus [23])?
Its Activity is “Active”.

And the Activity (Mus musculus [24])?
Its Activity is “Active”.

And the Ki [1]?
The Ki was 10 nM.

For `CC(=O)c1cnn2c1n[n+]([O-])c1ccc(Cl)cc12`, which Ki [1] is on record?
The Ki was 551 nM.

With `CC(=O)c1cnn2c1n[n+]([O-])c1ccc(Oc3ccccc3)cc12` as the compound, how does the Ki [1] read?
The Ki was 53 nM.
